TAAR1 ag: agonists of human TAAR1 | Q96RJ0 | CHO RD-HGA16 TAAR1, Fluo-8 calcium fluorescence; vehicle wells 0%, saturating PEA agonist 100% | activation, % at 3 µM | 360,000 tested, 0.99% active | AID 624467;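 active means activation above the mean activation of all test compounds in the run plus 3 SD, cut at about 38% in these data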
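Assay system: CHO-derived RD-HGA16 cells with stable Gα16 and human TAAR1; timing: 17-24 h seeding, 75 min 37 °C dye, 30 min RT; read-out: % activation from peak over basal fluorescence ratio, DMSO-to-PEA scaled; measured by: kinetic Fluo-8 calcium fluorescence; benchmarks: low control DMSO, high control PEA (EC100); doses: 3 µM single concentration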
TAAR1 antagonist: human TAAR1 antagonism; CHO RD-HGA16 TAAR1, Fluo-8 calcium fluorescence, antagonist; inhibition, % at 3 µM; 360,000 tested, 1.5% active;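 active means inhibition above a per-plate cutoff, the mean inhibition of test compounds on that plate plus 3 SD, cut at about 49% in these data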;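 further: 0% = DMSO plus EC80 beta-PEA response and 100% = DMSO alone without agonist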
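Test system – hTAAR1-expressing CHO RD-HGA16 cells, Gα16-coupled · Reagent – β-PEA at EC80 concentration, post-compound challenge · Compound dosing – 3 µM, single point · Timing – 140 s kinetic read after compound, 140 s after agonist · Detection – Fluo-8 intracellular calcium dye fluorescence, real-time kinetic reads · Control set – DMSO and EC80 PEA controls · Repeats – n of 1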
B2AR ag: activates human beta-2 adrenergic receptor causing internalization; response, % (concentration not given with the values); 340,000 tested, 0.43% active; Am2.2-beta2AR cells, FAP receptor internalization, flow cytometry;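 active means response above a set limit, near 3 SD of response in nonfluorescent compounds, cut at about 42% in these data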
MC4R ag barr: agonists of human melanocortin 4 receptor (MC4R) beta-arrestin; U2OS MC4R beta-arrestin complementation, luminescence; percent of melanotan II response, DMSO zero; activation, % at 8.9 µM; AID 540308; 360,000 tested, 0.98% active;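 active means activation above a per-plate cutoff, the mean activation of sample wells on that plate plus 3 SD, cut at about 8% in these data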
MC4R antag cAMP: antagonists of human melanocortin 4 receptor (MC4R). P32245. MC4R-expressing cells, MTII-stimulated cAMP, LANCE TR-FRET. inhibition, % at 6.5 µM. 360,000 tested, 0.48% active. AID 540295;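 active means inhibition above its plate's cutoff, the mean of tested wells on that plate plus 3 SD, cut at about 29% in these data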;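 further: 0% = Melanotan II alone and 100% = Melanotan II plus saturating MCL0020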
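System: U2OS cells stably expressing human melanocortin 4 receptor (MC4R). Reagent: Melanotan II challenge after compound preincubation. Doses: 6.5 µM. Times: 30-min compound, 1-h challenge, 1-h detection, room temperature. Measured by: TR-FRET with Eu-cAMP and labeled anti-cAMP, 671 nm. Replicates: singlicate.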
m5-HT2A agonist: activates the mouse 5-HT2A serotonin receptor. 360,000 tested, 0.66% active. CHO-K1 mHTR2A beta-arrestin complementation, luminescence; percent of 30 µM serotonin response. activation, % at 7.6 µM. P35363;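 active means activation above a run cutoff, the mean activation of all tested compounds plus 3 SD, cut at about 14% in these data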;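 further: 0% = plate median of compound wells and 100% = 30 µM serotonin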
Target sequence (P35363 whole entry, looked up): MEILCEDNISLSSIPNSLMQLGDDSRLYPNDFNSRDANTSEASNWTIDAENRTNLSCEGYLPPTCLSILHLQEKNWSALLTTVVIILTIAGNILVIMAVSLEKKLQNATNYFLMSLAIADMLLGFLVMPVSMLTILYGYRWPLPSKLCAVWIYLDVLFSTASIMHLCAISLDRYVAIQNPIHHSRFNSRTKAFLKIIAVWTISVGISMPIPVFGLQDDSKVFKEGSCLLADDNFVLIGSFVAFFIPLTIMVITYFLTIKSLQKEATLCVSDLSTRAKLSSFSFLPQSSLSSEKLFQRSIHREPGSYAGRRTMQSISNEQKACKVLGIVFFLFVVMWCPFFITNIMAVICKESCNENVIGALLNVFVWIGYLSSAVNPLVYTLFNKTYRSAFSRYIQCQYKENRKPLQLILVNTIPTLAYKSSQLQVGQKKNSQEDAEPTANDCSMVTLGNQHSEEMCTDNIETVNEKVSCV
B2AR ag CP1: agonists of human beta-2 adrenergic receptor | percent response (surface receptor), % at 10 µM | shares compounds with B2AR ag | Am2.2-beta2AR cells, FAP surface receptor, flow cytometry; hits give low values | 1,100 tested, 25% active;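 active means surface receptor percent response at or below 58%, roughly 3 SD from nonfluorescent compounds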
FAP fluor counter: flagged in Am2.2 fluorescence counterscreen for beta-2AR agonists. shares compounds with B2AR ag. Am2.2 cells, FAP fluorogen flow cytometry; hits give low values. calls only at 10 µM. 1,100 tested, under 10 active;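 active means percent response below a set limit in fluorescence channel 1 and below 50% in channel 8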
* hit, by the source's call; i = inactive; . = no result shown; ! = not confirmed by another sample. In the library only some 4.3% were active in any assay of this set; here they are far more common.

SMILES | TAAR1 ag | TAAR1 antagonist | B2AR ag | MC4R ag barr | MC4R antag cAMP | m5-HT2A agonist | B2AR ag CP1 | FAP fluor counter
NC(=O)c1ccsc1NC(=O)COC(=O)c1ccc(Cl)cc1 | 27 | 28 | -3 | -1 | -1 | 7 | . | .
CCOC(=O)c1nnn(CC(=O)Nc2cccc(Cl)c2C)c1C(=O)OCC | 11 | -9 | 70* | 0 | 1 | 4 | 101 | i
COc1ccc(S(=O)(=O)N(C)CC(=O)N2CCN(c3ccc(F)cc3)CC2)cc1OC | 10 | -12 | 2 | -1 | 6 | -7 | 5.1*! | i
COC(=O)[C@@]12C[C@@H](CC(=O)N3CCC(c4ccccc4)CC3)C(=O)N(Cc3ccco3)C1=CCC(C)(C)C2 | -2 | -30 | . | . | . | 8 | . | .
O=C(Cn1cc(C(F)(F)F)cc(Cl)c1=O)NCCc1ccc(Cl)cc1Cl | 1 | -24 | 55* | 0 | 25 | -2 | 87 | i
O=C(O)COc1ccccc1C1C2C(=O)N(c3ccccc3)C(=O)C2ON1c1ccccc1 (configuration not stated) | 7 | 11 | 10 | 1 | 15 | 7 | . | .
Cc1ccc(-c2nc(NC(=O)c3nn(C)cc3[N+](=O)[O-])sc2C)cc1C | 8 | -7 | 80* | 3 | -6 | -5 | 48* | i
OCCN1CCN(CCSc2ccccc2)CC1 | 7 | 11 | 1 | 0 | -3 | -1 | . | .
COc1ccc(C2C(C#N)=C(N)Oc3c2sc2nc(C)cc(C)c32)cc1 (configuration not stated) | 8 | 0 | 80* | -2 | -4 | -1 | 43* | i
Cc1ccc(O)c(NC(=O)c2cccc(NC(=O)c3ccco3)c2)c1 | 12 | 1 | 85* | -2 | -4 | 0 | 19* | i
O=C(NCCO)c1ccc(Oc2ccc(C(F)(F)F)cc2[N+](=O)[O-])cc1 | 1 | 2 | -7 | 0 | 14 | 1 | . | .
COc1ccc(CNC(=O)CN(C(=O)c2snc(C(N)=O)c2N)c2ccc(F)cc2)cc1 | 9 | 1 | 47* | -3 | 0 | 5 | 87 | i
Cn1c(SCC(=O)Nc2ccc3[nH]c(=O)[nH]c3c2)nnc1-c1ccccc1 | 0 | -30 | -5 | -5 | -1 | 8 | . | .
COc1ccccc1-c1cc(C(F)(F)F)nc(S(=O)(=O)CCCC(=O)NC(C)C)n1 | -1 | -5 | 98* | -2 | 10 | 0 | 54* | i
COc1cc(C(=O)Nc2nc(-c3ccc(Cl)cc3)c(C)s2)ccc1OCC(=O)Nc1ccc(F)cc1 | 1 | 12 | -1 | 5 | 11 | 3 | . | .
O=C(COc1coc(CN2CCc3ccccc3C2)cc1=O)Nc1cccc([N+](=O)[O-])c1 | 4 | 0 | 0 | 2 | 5 | 4 | . | .
O=[N+]([O-])c1cccc(-c2noc(-c3cccs3)n2)c1 | 0 | -50 | -6 | 8 | 12 | -7 | . | .
S=C1NCCOc2ccccc21 | 1 | -26 | . | . | . | . | . | .
COC(=O)c1ccc(OC(=O)C2CSC3(C)CCC(=O)N23)cc1 (configuration not stated) | 3 | -28 | -2 | 1 | 7 | -1 | . | .
C/C(=N\Nc1ccccn1)c1ccc2c(c1)OCO2 | 4 | -13 | -18 | -2 | 1 | -5 | . | .
COC(=O)C1=C(C)N(Cc2ccccc2C(F)(F)F)C(=NCc2ccccc2C(F)(F)F)NC1c1cccc(C(F)(F)F)c1 (configuration not stated) | 1 | -11 | . | . | . | . | . | .
CCc1nnc(N/N=C/c2ccccc2F)n1N | 9 | 14 | 0 | 1 | 7 | 4 | . | .
COc1cccc(CNC(=O)[C@H]2CCCN2C(=O)[C@H]2CCCN2S(=O)(=O)c2cccc(C)c2)c1 | -1 | 3 | . | . | . | . | . | .
O=C(OCc1ccccc1)N1CCN(C(c2ccnc3ccccc23)c2nnnn2-c2ccc3c(c2)OCCO3)CC1 (configuration not stated) | 1 | -25 | . | . | . | -3 | . | .
CC(Oc1ccc(Cl)cc1Cl)c1nc(-c2ccc(NC(=O)c3ccccn3)cc2)no1 (configuration not stated) | 7 | 10 | 82* | -1 | 17 | 0 | 9.7* | i
SMILES | TAAR1 ag | TAAR1 antagonist | B2AR ag | MC4R ag barr | MC4R antag cAMP | m5-HT2A agonist | B2AR ag CP1 | FAP fluor counter
CN(C)S(=O)(=O)c1cccc(NC(=O)c2ccc(-n3cncn3)c([N+](=O)[O-])c2)c1 | 2 | -13 | 10 | -2 | -2 | -2 | . | .
CSc1ccc(CN2CCC(Oc3ccc(C(=O)N4CCCC4)cc3)CC2)cc1 | 10 | -30 | 51* | -3 | 4 | -6 | 70 | i
N#C/C(C(=O)NCc1ccccc1)=C1/N=C(NC(=O)c2ccco2)c2ccccc21 | 3 | -15 | 7 | 1 | 3 | 8 | . | .
Cc1ccc(NC(=O)CSc2ccc3nnc(CCNC(=O)c4ccccc4)n3n2)c(C)c1 | 1 | -7 | 62* | 3 | 0 | -2 | 111 | i
COCCN(C(=O)Cc1ccc(S(=O)(=O)N2CCOCC2)s1)c1c(N)n(CC(C)C)c(=O)[nH]c1=O | -1 | 2 | 33 | -1 | 0 | 2 | . | .
CCc1nc2ccc(C(=O)NCCCn3ccnc3)cn2c1N(C)Cc1cc2ccccc2s1 | 4 | 10 | . | -1 | 14 | -4 | . | .
CN(/N=C/c1cc([N+](=O)[O-])ccc1O)c1ccccc1 | 7 | 17 | 2 | 1 | -3 | -2 | . | .
CCn1nc(NS(=O)(=O)c2ccc(NC(C)=O)cc2)c2cc3cccc(C)c3nc21 | 1 | 6 | 3 | -3 | 5 | -7 | . | .
CC1Nc2ncnc(N3CCc4ccccc4C3)c2N(Cc2ccc(Cl)cc2)C1=O (configuration not stated) | . | . | -1 | -2 | -1 | -6 | . | .
Cc1ccc2cccc(NS(=O)(=O)c3ccccc3)c2n1 | 6 | 0 | . | . | . | . | 119 | i
N#Cc1cc([N+](=O)[O-])c(-n2nnc3ccccc32)c([N+](=O)[O-])c1 | . | . | 55* | -3 | -6 | 1 | 103 | i
COc1ccc(OCCN2CCC(C(=O)NC(c3ccc(Cl)cc3)c3cnccn3)CC2)cc1 (configuration not stated) | 2 | 3 | . | 1 | 2 | -5 | . | .
Cc1noc(C)c1S(=O)(=O)N(C)C[C@@H]1OCc2cnnn2CCCC(=O)N([C@@H](C)CO)C[C@@H]1C | 7 | 2 | . | . | . | . | . | .
Cn1c(CNc2nc(-c3ccccc3)cs2)nnc1SCC(=O)N1CCc2ccccc21 | 3 | 0 | 46* | -3 | 4 | -4 | 73 | i
COc1ccccc1CNc1ccc2c(c1)OC[C@H](CC(C)C)NS2(=O)=O | 4 | 33 | . | . | . | . | . | .
Cc1c(Cl)cccc1NC(=O)CSc1nncn1-c1ccccn1 | 3 | -14 | -11 | 1 | -1 | -1 | . | .
